Published values collected from several papers.
Compare with care: the assays were run in different laboratories.
Matrix: plasma

O=C(Nc1c(Cl)cncc1Cl)c1ccc(OC(F)F)c(OCC2CC2)c1 — half-life (human; oral; 0.5 mg; single dose): 19.9 h
O=c1c(O)c(-c2ccc(O)c(O)c2)oc2cc(O)cc(O)c12 — half-life (human; oral; 500 mg; single dose, fasted, healthy volunteers): 6.26 h
CC(=O)Oc1ccccc1C(=O)O — half-life (human; oral; 650 mg; healthy volunteers): 0.53 h
CO[C@H]1CC[C@H](N2C(=O)CNc3ncc(-c4ccc(C(C)(C)O)nc4)nc32)CC1 — half-life (human; oral; 7.5 mg; patients): 7.68 h
O=C(/C=C/c1cccc(S(=O)(=O)Nc2ccccc2)c1)NO — half-life (human; intravenous; 1900 mg/m²; patients): 1.43 h
c1cnc2ccc(Nc3nc(NC4CC4)c4nc[nH]c4n3)cc2c1 — half-life (human; oral; 100 mg/m²; patients): 3.6 h
CC(C)[C@](O)(c1ccc2cc(OC(F)F)c(OC(F)F)cc2c1)c1c[nH]nn1 — half-life (female human; oral; 450 mg; single dose): 6.4 h
Cc1nc(C(=O)NCC(=O)O)c(O)c2ccc(Oc3ccccc3)cc12 — half-life (human; oral; 100 mg; single dose, healthy volunteers): 11.7 h
CS(=O)(=O)CCC#N — half-life (human; oral; 300 mg; multiple doses, once daily): 21.3 h
Cc1nc(-c2cn3c(n2)-c2ccc(-c4cnn(C(C)(C)C(N)=O)c4)cc2OCC3)n(C(C)C)n1 — half-life (human; oral; 2 mg; patients): 28.1 h
COc1ccc([C@@H]2CN(C(=O)[C@@H](O)CO)C[C@@]2(C)[C@@H](C)O)cc1OC1CN(c2ccc(C)cn2)C1 — half-life (human; oral; 1.5 mg; single dose, healthy volunteers): 13.5 h
COc1cc(C(=O)NC2CCN(C)CC2)c(F)cc1Nc1ncc(C(F)(F)F)c(Oc2cccc3c2C(=O)N(C)C3)n1 — half-life (human; oral; 10 mg; multiple doses, once daily, patients): 25.8 h
C#C[C@]1(COP(=O)(O)OP(=O)(O)OP(=O)(O)O)O[C@@H](n2cnc3c(N)nc(F)nc32)C[C@@H]1O — half-life (human; oral; 200 mg; single dose): 116 h
C[C@@H](Nc1cc(F)cc(F)c1)c1cc(C(=O)N(C)C)cc2c(=O)cc(N3CCOCC3)oc12 — half-life (human; oral; 30 mg; patients): 3.79 h
Cn1cc(-c2ccc(S(=O)(=O)[C@@H]3C[C@@H](C(=O)NC4(C#N)CC4)N(C(=O)C4(C(F)(F)F)CC4)C3)c(C(F)(F)F)c2)cn1 — half-life (human; oral; 100 mg; single dose, fed, healthy volunteers): 8.8 h
CN(C)Cc1ccc(S(=O)(=O)n2ccc(/C=C/C(=O)NO)c2)cc1 — half-life (human; oral; patients): ~4 h
C[C@@H](c1ccc2nccn2c1)n1nnc2ncc(-c3cnn(C)c3)nc21 — half-life (human; oral; 200 mg): 4.2 h
Nc1cc(C(F)(F)F)c(-c2cc(N3CCOCC3)nc(N3CCOCC3)n2)cn1 — half-life (human; oral; 100 mg/day; patients): 30.6 h
NS(=O)(=O)NCCNc1nonc1C(=NO)Nc1ccc(F)c(Br)c1 — half-life (human; oral; 300 mg; multiple doses, twice daily, steady state, patients): 3.9 h
CO[C@H]1/C=C\C=C(/C)C(=O)NC2=CC(=O)C(NCCN(C)C)=C(C[C@@H](C)C[C@H](OC)[C@H](O)[C@@H](C)/C=C(\C)[C@@H]1OC(N)=O)C2=O — half-life (human; intravenous; 12 mg/m²; patients, infusion): 14.1 h
CCNCCCNC/C=C\CNCCCNCC — half-life (human; intravenous; 100 mg; patients, infusion): 0.19 h
CCOc1cc([C@@H](CS(C)(=O)=O)N2C(=O)c3cccc(NC(C)=O)c3C2=O)ccc1OC — half-life (human; oral; 30 mg; single dose, healthy volunteers): 8.08 h
CC(C)n1cc(C#N)c2cc(-n3cc(C(=O)O)cn3)ccc21 — half-life (human; oral; 100 mg; single dose, fasted, healthy volunteers): 6.6 h
COCCOc1cnc2ccn([C@H](C)c3nnc4c(F)cc(-c5cnn(C)c5)cn34)c(=O)c2c1 — half-life (human; oral; 300 mg; multiple doses, once daily, patients): 9.7 h
COc1ccc(Oc2cc(N(C)CCOc3ccc(CC4SC(=O)NC4=O)cc3)ncn2)cc1 (stereo not drawn) — half-life (male human; oral; 0.5 mg; multiple doses, once daily, steady state): 7.06 h
CCOc1cc2ncc(C#N)c(Nc3ccc(OCc4ccccn4)c(Cl)c3)c2cc1NC(=O)/C=C/[C@H]1CCCN1C — half-life (human; oral; 80 mg; single dose): 12.9 h
CO[C@@H]1[C@H](OC(=O)N2CC(CCN3CCOCC3)C2)CC[C@]2(CO2)[C@H]1[C@@]1(C)O[C@@H]1CC=C(C)C — half-life (human; subcutaneous; 4.8 mg; single dose, healthy volunteers): 0.91 h
CC(C)(Sc1ccncc1-c1ccc(C#N)c2ccccc12)C(=O)O — half-life (male human; oral; 5 mg; single dose, fed, healthy volunteers): 12.7 h
Cc1cc(Nc2ncc(Cl)c(Nc3ccccc3S(=O)(=O)C(C)C)n2)c2c(c1C1CCN(C)CC1)C[C@@H](C)O2 — half-life (human; oral; 160 mg; single dose, fasted, healthy volunteers): 34.6 h
CC(C)(O)c1ccccc1-c1ccc2[nH]c(/C=C/c3ccc(C(F)(F)F)cc3)nc2c1 — half-life (male human; oral; 50 mg; single dose, fasted, healthy volunteers): 68.6 h
CCOc1ccc(Cc2cc([C@@H]3O[C@H](CO)[C@@H](O)[C@H](O)[C@H]3O)ccc2Cl)cc1 — half-life (human; oral; 10 mg; multiple doses, steady state, healthy volunteers): 10.4 h
COc1ccc(-n2nc(C(N)=O)c3c2C(=O)N(c2ccc(N4CCCCC4=O)cc2)CC3)cc1 — half-life (human; oral; 10 mg; single dose, healthy volunteers): 12.7 h
C/C(=C\c1csc(C)n1)[C@@H]1C[C@@H]2O[C@]2(C)CCC[C@H](C)[C@H](O)[C@@H](C)C(=O)C(C)(C)[C@@H](O)CC(=O)N1 — half-life (human; intravenous; 20 mg/m²; patients): 62.2 h
